According to ChEMBL document CHEMBL1121933 (1982):

Key:
[1] = organism: Oryctolagus cuniculus; experiment: Apparent affinity was measured on the rabbit mesenteric vein.; format: functional
Summary of the method: (§1)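 Rabbit mesenteric vein from rabbits killed by stunning and exsanguination. Concentration-response curves built by consecutive drug additions to the bath fluid.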

[2] = organism: Cavia porcellus; experiment: Intrinsic activity was measured on the guinea pig ileum.; format: functional
Summary of the method: (§2)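 Guinea pig ileum (animals 200-400 g, both sexes) from animals killed by stunning and exsanguination. Concentration-response curves built by consecutive additions of drug to the bath.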

[3] = system: Rattus norvegicus; experiment: Relative potency compared substance P - change in blood pressure in anesthetized rat.; format: functional
Summary of the method: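 Rats 200-250 g, anesthetized with urethane (1.4 g/kg, sc). Peptides injected into the jugular vein. Blood pressure recorded directly via a cannula in the right carotid artery with a mercury manometer on a kymograph-driven smoked drum.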

[4] = organism: Oryctolagus cuniculus; experiment: Intrinsic activity was measured on the rabbit mesenteric vein.; format: functional; summary of the method: as §1
[5] = organism: Canis familiaris; experiment: Apparent affinity was measured on the dog carotid artery.; format: functional, Canis lupus familiaris
[6] = organism: Canis familiaris; experiment: Relative affinity compared to substance P was measured in the dog carotid artery.; format: functional, Canis lupus familiaris
[7] = organism: Cavia porcellus; experiment: Relative affinity compared to substance P was measured in guinea pig ileum.; format: functional; summary of the method: as §2
[8] = organism: Cavia porcellus; experiment: Apparent affinity was measured on the guinea pig ileum.; format: functional; summary of the method: as §2
[9] = organism: Oryctolagus cuniculus; experiment: Relative affinity compared to substance P was measured in rabbit mesenteric vein.; format: functional; summary of the method: as §1
[10] = organism: Canis familiaris; experiment: Intrinsic activity was measured on the dog carotid artery.; format: functional, Canis lupus familiaris

Compound: CSCC[C@H](NC(=O)[C@H](CC(C)C)NC(=O)CNC(=O)[C@H](Cc1ccccc1)NC(=O)[C@H](CC1CCCCC1)NC(=O)[C@H](CCC(N)=O)NC(=O)[C@H](CCC(N)=O)NC(=O)[C@@H]1CCCN1C(=O)[C@H](CCCCN)NC(=O)[C@@H]1CCCN1C(=O)[C@@H](N)CCCN=C(N)N)C(N)=O
- pD2 [1]: 6.66
- Alphax10E [2]: 1
- RP [3]: 21
- Alphax10E [4]: 0.8
- pD2 [5]: 8.8
- RA [6]: 6.4
- RA [7]: 20
- pD2 [8]: 8.08
- RA [9]: 13.2
- Alphax10E [10]: 1

Compound: CC[C@H](C)[C@H](NC(=O)[C@H](Cc1ccccc1)NC(=O)[C@H](CCC(N)=O)NC(=O)[C@H](CCC(N)=O)NC(=O)[C@@H]1CCCN1C(=O)[C@H](CCCCN)NC(=O)[C@@H]1CCCN1C(=O)[C@@H](N)CCCN=C(N)N)C(=O)NCC(=O)N[C@@H](CC(C)C)C(=O)N[C@@H](CCSC)C(N)=O
- pD2 [1]: 7.55
- Alphax10E [2]: 1
- RP [3]: 100
- Alphax10E [4]: 1
- RA [7]: 100
- pD2 [8]: 8.78
- RA [9]: 100

Compound: CSCC[C@H](NC(=O)[C@H](CC(C)C)NC(=O)CNC(=O)[C@H](CC1CCCCC1)NC(=O)[C@H](Cc1ccccc1)NC(=O)[C@H](CCC(N)=O)NC(=O)[C@H](CCC(N)=O)NC(=O)[C@@H]1CCCN1C(=O)[C@H](CCCCN)NC(=O)[C@@H]1CCCN1C(=O)[C@@H](N)CCCN=C(N)N)C(N)=O
- pD2 [1]: 7.55
- Alphax10E [2]: 1
- RP [3]: 100
- Alphax10E [4]: 1
- RA [7]: 100
- pD2 [8]: 8.78
- RA [9]: 100

Compound: CSCC[C@H](NC(=O)[C@H](CC(C)C)NC(=O)[C@@H](Cc1ccccc1)NC(=O)[C@@H](CC(C)C)NC(=O)[C@H](Cc1ccccc1)NC(=O)[C@H](CCC(N)=O)NC(=O)[C@H](CCC(N)=O)NC(=O)[C@@H]1CCCN1C(=O)[C@H](CCCCN)NC(=O)[C@@H]1CCCN1C(=O)[C@@H](N)CCCN=C(N)N)C(N)=O
- RP [3]: 1.3
- pD2 [5]: 7.89
- RA [6]: 0.8
- RA [7]: 1.2
- pD2 [8]: 6.83
- RA [9]: <0.01
- Alphax10E [10]: 1

Compound: CSCC[C@H](NC(=O)[C@H](CC(C)C)NC(=O)CNC(=O)[C@@H](Cc1c[nH]c2ccccc12)NC(=O)[C@H](Cc1ccccc1)NC(=O)[C@H](CCC(N)=O)NC(=O)[C@H](CCC(N)=O)NC(=O)[C@@H]1CCCN1C(=O)[C@H](CCCCN)NC(=O)[C@@H]1CCCN1C(=O)[C@@H](N)CCCN=C(N)N)C(N)=O
- pD2 [1]: 4.92
- Alphax10E [2]: 1
- RP [3]: 0.8
- pD2 [5]: 7.12
- RA [6]: 0.2
- RA [7]: 0.8
- pD2 [8]: 6.68
- RA [9]: 0.3
- Alphax10E [10]: 1

Compound: COc1ccc(C[C@H](NC(=O)[C@H](CCC(N)=O)NC(=O)[C@H](CCC(N)=O)NC(=O)[C@@H]2CCCN2C(=O)[C@H](CCCCN)NC(=O)[C@@H]2CCCN2C(=O)[C@@H](N)CCCN=C(N)N)C(=O)N[C@@H](Cc2ccccc2)C(=O)NCC(=O)N[C@@H](CC(C)C)C(=O)N[C@@H](CCSC)C(N)=O)cc1
- pD2 [1]: 6.87
- Alphax10E [2]: 1
- RP [3]: 31
- Alphax10E [4]: 0.8
- RA [7]: 31
- pD2 [8]: 8.27
- RA [9]: 20.5

Compound: CSCC[C@H](NC(=O)[C@H](CC(C)C)NC(=O)CNC(=O)[C@H](Cc1ccccc1)NC(=O)[C@H](CC(C)C)NC(=O)[C@H](CCC(N)=O)NC(=O)[C@H](CCC(N)=O)NC(=O)[C@@H]1CCCN1C(=O)[C@H](CCCCN)NC(=O)[C@@H]1CCCN1C(=O)[C@@H](N)CCCN=C(N)N)C(N)=O
- pD2 [1]: 5.66
- Alphax10E [2]: 1
- RP [3]: 0.8
- pD2 [5]: 7.64
- RA [6]: 0.4
- RA [7]: 2.3
- pD2 [8]: 7.15
- RA [9]: 1.3
- Alphax10E [10]: 1

Compound: COc1ccc(C[C@H](NC(=O)[C@H](Cc2ccccc2)NC(=O)[C@H](CCC(N)=O)NC(=O)[C@H](CCC(N)=O)NC(=O)[C@@H]2CCCN2C(=O)[C@H](CCCCN)NC(=O)[C@@H]2CCCN2C(=O)[C@@H](N)CCCN=C(N)N)C(=O)NCC(=O)N[C@@H](CC(C)C)C(=O)N[C@@H](CCSC)C(N)=O)cc1
- pD2 [1]: 7.55
- Alphax10E [2]: 1
- RP [3]: 100
- Alphax10E [4]: 1
- pD2 [5]: 9.98
- RA [6]: 95
- RA [7]: 100
- pD2 [8]: 8.78
- RA [9]: 100
- Alphax10E [10]: 1

Compound: CSCC[C@H](NC(=O)[C@H](CC(C)C)NC(=O)[C@@H](CC(C)C)NC(=O)[C@H](Cc1ccccc1)NC(=O)[C@H](Cc1ccccc1)NC(=O)[C@H](CCC(N)=O)NC(=O)[C@H](CCC(N)=O)NC(=O)[C@@H]1CCCN1C(=O)[C@H](CCCCN)NC(=O)[C@@H]1CCCN1C(=O)[C@@H](N)CCCN=C(N)N)C(N)=O
- pD2 [1]: 5.11
- Alphax10E [2]: 1
- RP [3]: 0.7
- pD2 [5]: 7.49
- RA [6]: 0.3
- RA [7]: 2.7
- pD2 [8]: 7.21
- RA [9]: 0.4
- Alphax10E [10]: 1

Compound: CSCC[C@H](NC(=O)[C@H](CC(C)C)NC(=O)CNC(=O)[C@H](Cc1ccccc1)NC(=O)[C@H](Cc1c[nH]c2ccccc12)NC(=O)[C@H](CCC(N)=O)NC(=O)[C@H](CCC(N)=O)NC(=O)[C@@H]1CCCN1C(=O)[C@H](CCCCN)NC(=O)[C@@H]1CCCN1C(=O)[C@@H](N)CCCN=C(N)N)C(N)=O
- pD2 [1]: 6.55
- Alphax10E [2]: 1
- RP [3]: 51
- pD2 [5]: 9.56
- RA [6]: 37.1
- RA [7]: 39.7
- pD2 [8]: 8.38
- RA [9]: 10
- Alphax10E [10]: 1

Compound: CSCC[C@H](NC(=O)[C@H](Cc1ccccc1)NC(=O)CNC(=O)[C@@H](C)NC(=O)[C@H](Cc1ccccc1)NC(=O)[C@H](CCC(N)=O)NC(=O)[C@H](CCC(N)=O)NC(=O)[C@@H]1CCCN1C(=O)[C@H](CCCCN)NC(=O)[C@@H]1CCCN1C(=O)[C@@H](N)CCCN=C(N)N)C(N)=O
- RP [3]: 0.09
- pD2 [5]: 8.15
- RA [6]: 1.4
- RA [7]: <0.01
- pD2 [8]: 4.73
- RA [9]: <0.1
- Alphax10E [10]: 1

Compound: CSCC[C@H](NC(=O)[C@H](CC(C)C)NC(=O)CNC(=O)[C@H](Cc1ccccc1)NC(=O)[C@@H](Cc1c[nH]c2ccccc12)NC(=O)[C@H](CCC(N)=O)NC(=O)[C@H](CCC(N)=O)NC(=O)[C@@H]1CCCN1C(=O)[C@H](CCCCN)NC(=O)[C@@H]1CCCN1C(=O)[C@@H](N)CCCN=C(N)N)C(N)=O
- Alphax10E [2]: 1
- RP [3]: 0.2
- pD2 [5]: 7.33
- RA [6]: 0.2
- RA [7]: 0.2
- pD2 [8]: 5.9
- RA [9]: <0.1
- Alphax10E [10]: 1

Compound: CSCC[C@H](NC(=O)[C@H](CC(C)C)NC(=O)CNC(=O)[C@H](CC(C)C)NC(=O)[C@H](Cc1ccccc1)NC(=O)[C@H](CCC(N)=O)NC(=O)[C@H](CCC(N)=O)NC(=O)[C@@H]1CCCN1C(=O)[C@H](CCCCN)NC(=O)[C@@H]1CCCN1C(=O)[C@@H](N)CCCN=C(N)N)C(N)=O
- pD2 [1]: 6.92
- Alphax10E [2]: 1
- RP [3]: 70
- Alphax10E [4]: 0.8
- pD2 [5]: 9.81
- RA [6]: 64
- RA [7]: 68
- pD2 [8]: 8.61
- RA [9]: 23.6
- Alphax10E [10]: 1

Compound: H-RPKPQQFGGFM-NH2
- RP [3]: 0.07
- pD2 [5]: 7.33
- RA [6]: 0.2
- RA [7]: <0.1
- pD2 [8]: 5.31
- RA [9]: <0.1
- Alphax10E [10]: 1

Compound: H-RPKPQQLLGLM-NH2
- RP [3]: 0.2
- pD2 [5]: 6.38
- RA [6]: <0.1
- RA [7]: <0.1
- pD2 [8]: 5.29
- RA [9]: <0.01
- Alphax10E [10]: 1
